According to ChEMBL document CHEMBL2176917, “Effect of the prosthetic group on the pharmacologic properties of 18F-labeled rhodamine B, a potential myocardial perfusion agent for positron emission tomography (PET)” (J Med Chem, 2012):

Key:
Kidney (mouse) = assay: Drug uptake in mouse kidney at 3.7 to 5.6 MBq after 60 mins by PET analysis; conditions: in vivo, 1 h
Intestine (mouse) = assay: Drug uptake in mouse intestine at 3.7 to 5.6 MBq after 60 mins by PET analysis; conditions: in vivo, 1 h
Blood = assay: Biodistribution in rat blood at 1.1 to 2.2, iv after 60 mins; type: ADME, organism-based; conditions: in vivo, 1 h
Outline: (§1)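 Five rats per tracer received 1.1–2.2 MBq (30–60 µCi) of the 18F-labeled rhodamine ester in 100 µL 10% EtOH/saline through the tail vein after 0.2 µm filtration. They were killed by CO2 asphyxia at 60 min p.i. Excised tissues were weighed and counted for 18F. %ID/g was calculated against an injectate standard. Heart-to-blood ratios were derived from these values.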

Spleen (mouse) = assay: Drug uptake in mouse spleen at 3.7 to 5.6 MBq after 60 mins by PET analysis; conditions: in vivo, 1 h
[1] = Drug excretion in rat gut at 3.7 to 5.6 MBq after 60 mins by PET analysis; type: ADME, tissue-based; conditions: in vivo, 1 h
Outline: (§2)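 Each group of at least five rats was injected with 100 µL of filtered tracer (3.7–5.6 MBq, 100–150 µCi) in 10% EtOH/saline under isoflurane anesthesia (2–4% in air). MicroPET acquisition began as soon as possible after injection and ran 60 min in list mode. Images were reconstructed by 2D OSEM as one 60 min image or six 10 min frames. Time-activity curves for organs were expressed as kBq/cm3.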

Liver [2] = assay: Drug uptake in rat liver at 3.7 to 5.6 MBq after 60 mins by PET analysis; type: ADME, tissue-based; conditions: in vivo, 1 h
Outline: as §2

[3] = Drug uptake in rat myocardium at 3.7 to 5.6 MBq after 60 mins by PET analysis; type: ADME, tissue-based; conditions: in vivo, 1 h
Outline: as §2

Kidney = assay: Drug excretion in rat kidney at 3.7 to 5.6 MBq after 60 mins by PET analysis; type: ADME, tissue-based; conditions: in vivo, 1 h
Outline: as §2

Liver [4] = assay: Biodistribution in rat liver at 1.1 to 2.2, iv after 60 mins; type: ADME, organism-based; conditions: in vivo, 1 h
Outline: as §1

Heart = assay: Drug uptake in rat heart at 3.7 to 5.6 MBq after 5 mins by PET analysis; type: ADME, tissue-based; conditions: in vivo
Outline: as §2

[5] = Metabolic stability of the compound in mouse serum at 3.7 to 5.6 MBq after 120 mins; type: ADME, cell-free; conditions: read-out: Stability
Outline: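 Radiotracer (3.7–5.6 MBq) in 10% EtOH/PBS was added to serum pre-equilibrated at 37°C, shaken and incubated at 37°C. Aliquots were taken at 15, 30, 60 and 120 min and quenched with cold absolute EtOH. They were held on ice for 5 min, passed through a 30 kD cutoff filter at 4°C, and the water-diluted filtrate was analysed by radio-HPLC for intact tracer. A PBS incubation ran in parallel.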

Liver [6] = assay: Drug uptake in rat liver at 3.7 to 5.6 MBq after 30 mins by PET analysis; type: ADME, tissue-based; conditions: in vivo, 0.5 h
Outline: as §2

Rattus norvegicus = assay: Biodistribution in rat gut at 1.1 to 2.2, iv after 60 mins; type: ADME, organism-based; conditions: in vivo, 1 h
Outline: as §1

[7] = Ratio of drug level in heart to blood in rat at 1.1 to 2.2, iv after 60 mins; type: ADME, organism-based; conditions: heart and blood (heart-to-blood ratio)
Outline: as §1

Muscle tissue = assay: Biodistribution in rat muscle at 1.1 to 2.2, iv after 60 mins; type: ADME, organism-based; conditions: in vivo, 1 h
Outline: as §1

Liver [8] = assay: Drug uptake in rat liver at 3.7 to 5.6 MBq after 5 mins by PET analysis; type: ADME, tissue-based; conditions: in vivo
Outline: as §2

Gall bladder (mouse) = assay: Drug uptake in mouse gall bladder at 3.7 to 5.6 MBq after 60 mins by PET analysis; conditions: in vivo, 1 h
[9] = Metabolic stability of the compound in human serum at 3.7 to 5.6 MBq after 120 mins; type: ADME, cell-free; conditions: read-out: Stability
Outline: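 Tracer (3.7–5.6 MBq) in 20 µL 10% EtOH/PBS was added to 200 µL of mouse, rat or human serum, or to PBS, prewarmed to 37°C, then shaken and incubated at 37°C. At 15, 30, 60 and 120 min, aliquots were quenched with cold ethanol and kept on ice. Samples were filtered (30 kD cutoff, 4°C), diluted with water and analysed by radio-HPLC for intact tracer.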

Nucleic Acid [10] = assay: Ratio of drug level in heart to lung in rat at 1.1 to 2.2, iv after 60 mins; type: ADME, organism-based; conditions: in vivo, 1 h
Outline: (§3)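 Five rats per compound each received 1.1–2.2 MBq of tracer in 10% EtOH/saline by tail vein. They were killed by CO2 at 60 min p.i., and selected tissues were excised, weighed and counted for 18F. %ID/g was calculated against a standard prepared from the injectate. Unpaired two-tailed t test.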

Nucleic Acid [11] = assay: Ratio of drug level in heart to liver in rat at 1.1 to 2.2, iv after 60 mins; type: ADME, organism-based; conditions: in vivo, 1 h
Outline: as §3

Nucleic Acid [12] = assay: Ratio of drug level in heart to bone in rat at 1.1 to 2.2, iv after 60 mins; type: ADME, organism-based; conditions: in vivo, 1 h
Outline: as §3

[13] = Ratio of drug level in heart to blood in Sprague-Dawley rat after 60 mins; type: ADME; conditions: heart and blood (heart-to-blood ratio)
Nucleic Acid [14] = assay: Ratio of drug level in heart to liver in Sprague-Dawley rat after 60 mins; type: ADME, tissue-based; conditions: in vivo, 1 h
Nucleic Acid [15] = assay: Ratio of drug level in heart to liver in Wistar rat after 60 mins; type: ADME, tissue-based; conditions: in vivo, 1 h
[16] = Ratio of drug level in heart to blood in Sprague-Dawley rat after 5 mins; type: ADME; conditions: heart and blood (heart-to-blood ratio)

SMILES | Drug uptake (Kidney (mouse)) | Drug uptake (Intestine (mouse)) | Drug uptake (Blood) [% ID/g] | Drug uptake (Spleen (mouse)) | Drug excretion [1] | Drug uptake (Liver [2]) | Drug uptake [3] | Drug excretion (Kidney) | Drug uptake (Liver [4]) [% ID/g] | Drug uptake (Heart) [kBq/cm3] | remaining at 2 h [5] [%] | Drug uptake (Rattus norvegicus) [% ID/g] | Kp at 1 h [7] | Drug uptake (Muscle tissue) [% ID/g] | Drug uptake (Liver [8]) [kBq/cm3] | Drug uptake (Gall bladder (mouse)) | remaining at 2 h [9] [%] | Kp at 1 h [13] | Ratio (Nucleic Acid [14]) | also measured
CCN(CC)c1ccc2c(-c3ccccc3C(=O)OCCOCC[18F])c3ccc(=[N+](CC)CC)cc-3oc2c1.Cc1ccc(S(=O)(=O)[O-])cc1 | Active | Active | 0.25 | Active | Active | Active | Active | Active | 0.49 | 69 | 97.1 | 1.69 | 10 | 0.54 | 59 | Active | 97.1 |  |  | Drug uptake (Liver [6]): Active
CCN(CC)c1ccc2c(-c3ccccc3C(=O)OCC[18F])c3ccc(=[N+](CC)CC)cc-3oc2c1.Cc1ccc(S(=O)(=O)[O-])cc1 |  |  | 0.08 |  |  | Active |  |  | 0.89 |  | 25 | 2.4 | 25.8 | 0.16 |  |  |  |  |  | Ratio (Nucleic Acid [10]): 1.6; Ratio (Nucleic Acid [11]): 2.3; Ratio (Nucleic Acid [12]): 4.6
CCN(CC)c1ccc2c(-c3ccccc3C(=O)OCCC[18F])c3ccc(=[N+](CC)CC)cc-3oc2c1.Cc1ccc(S(=O)(=O)[O-])cc1 |  |  | 0.05 |  | Active | Active | Active | Active | 0.55 | 66 |  | 2.53 | 26.4 | 0.3 | 65 |  | 99 |  |  | 
CCN(CC)c1ccc2c(-c3ccccc3C(=O)OCCOCCOCC[18F])c3ccc(=[N+](CC)CC)cc-3oc2c1.Cc1ccc(S(=O)(=O)[O-])cc1 | Active | Active | 0.19 | Active | Active | Active | Active | Active | 0.25 | 16 |  | 0.44 | 5.4 | 0.32 | 15 | Active |  |  |  | 
CC(C)(C)n1ncc(OCc2ccc(COCC[18F])cc2)c(Cl)c1=O [FLURPIRIDAZ F 18] |  |  |  |  |  |  |  |  |  |  |  |  |  |  |  |  |  | 13.7 | 3.7 | Ratio (Nucleic Acid [15]): 5.4
[18F]c1ccc([P+](c2ccccc2)(c2ccccc2)c2ccccc2)cc1 [BFPET F-18] |  |  |  |  |  |  |  |  |  |  |  |  |  |  |  |  |  | 75 | 9.2 | Kp at 5 min [16]: 11
